The source of these data is ChEMBL document CHEMBL3804769, “Antibacterial Diamines Targeting Bacterial Membranes” (J Med Chem, 2016).

As usually defined, the MIC99 is the lowest concentration that inhibits either 99% of growth or 99% of the strains tested, depending on the study. What is called CC50 is the concentration giving 50% cytotoxicity. Low readings indicate greater toxicity to the cells, high ones lower toxicity to the cells.

Structures are written as SMILES. Calls of active or inactive are those of the source. The calls are words filed in the database; no cut-off is given here.

Data set [1] relates to Staphylococcus aureus. The data set can be described thus: Bactericidal activity against Staphylococcus aureus RN4220 ATCC 35556 assessed as reduction in bacterial burden at 0.5 times MIC99 after 3 to 24 hrs by time kill assay in presence of 0.5 times MIC99 of kanamycin relative to control. It counts as functional. In outline:
(§1)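 Combination time-kill in LB at 1 × 10⁶ CFU/mL starting inoculum. Arms were compound or kanamycin alone at 1× and 0.5× MIC99, and the two combined at 0.5× MIC99 each. Incubated at 37 °C with shaking at 300 rpm. Viable counts taken by dilution and plating on LB agar at 0, 3, 6 and 24 h.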

Data set [2] has as its system Staphylococcus aureus. The data set can be described thus: Bactericidal activity against Staphylococcus aureus RN4220 ATCC 35556 assessed as reduction in bacterial burden at 4 times MIC99. Format: functional.
The nature of data set [3]: Selectivity index, ratio of CC50 for human A549 cells to MIC99 for Escherichia coli ANS1. In outline:
(§2)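 CC50: HEK293T/17 or A549 cells seeded at 10⁴ per well in DMEM with 10% FBS at 37 °C, 5% CO2. After 24 h, wells PBS-washed and serially diluted compound applied for 48 h, with viability read by MTS and CC50 taken by nonlinear regression. MIC99 by CLSI broth microdilution, overnight at 37 °C without shaking, from three independent tests. SI = CC50/MIC99.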

Data set [4] is described as follows: Selectivity index, ratio of CC50 for human A549 cells to MIC99 for Pseudomonas aeruginosa PAO1 ATCC 47085. Format: toxicity, cell-based. The note with it: read-out: Selectivity Index. In outline:
as §2

A short description of data set [5]: Selectivity index, ratio of CC50 for HEK293T/17 cells to MIC99 for methicillin-resistant Staphylococcus aureus clinical isolate.
Data set [6] concerns Pseudomonas aeruginosa. The data set can be described thus: Bactericidal activity against Pseudomonas aeruginosa PAO1 ATCC 47085 assessed as reduction in bacterial burden at 0.5 times MIC99 after 3 to 24 hrs by time kill assay in presence of 0.5 times MIC99 of kanamycin relative to control. It counts as functional, organism-based. In outline:
as §1

The subject of data set [7] is Staphylococcus aureus. The data set can be described thus: Potentiation of kanamycin-induced antibacterial activity against Staphylococcus aureus RN4220 ATCC 35556 assessed as kanamycin MIC at 0.5 times MIC99 after 24 hrs by checkerboard assay (reference value: 16 ug/ml). It counts as functional. The note with it: RN4220 ATCC 35556, 24 h. In outline:
(§3)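 Checkerboard assay: compound serially diluted along one axis of a 96-well plate and antibiotic along the other, in LB. Each well inoculated with 2 × 10⁴ CFU and incubated 24 h at 37 °C. ΣFIC = FIC A + FIC B, where each FIC is the combination MIC99 divided by the MIC99 of that drug alone.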

Data set [8] relates to Staphylococcus aureus. The data set can be described thus: Antibacterial activity against methicillin-resistant Staphylococcus aureus clinical isolate 10076B SPA type 2 after 24 hrs by microbroth dilution method. It counts as functional. In outline: (§4)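 MRSA isolates from ICU surfaces, stored at −80 °C and grown in Mueller-Hinton broth. Overnight cultures diluted and added to serially diluted compound at ~10⁵ CFU/mL, broth microdilution. Plates incubated 24 h at 37 °C, growth read as absorbance at 620 nm. MIC99 taken as the lowest concentration giving complete growth inhibition.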

Data set [9] can be described thus: Selectivity index, ratio of CC50 for HEK293T/17 cells to MIC99 for Pseudomonas aeruginosa PAO1 ATCC 47085. Format: toxicity, cell-based. The note with it: human, read-out: Selectivity Index. In outline: as §2
Data set [10] concerns Staphylococcus aureus. The data set can be described thus: Antibacterial activity against methicillin-resistant Staphylococcus aureus clinical isolate 20467BA SPA type 59 after 24 hrs by microbroth dilution method. It counts as functional. In outline: as §4
Data set [11] has as its system Caenorhabditis elegans. The data set can be described thus: Toxicity in adult L4/juvenile L1 stages of Caenorhabditis elegans N2 assessed as effect on egg development at 64 ug/ml incubated for 96 hrs measured every 12 hrs. Format: organism-based. The note with it: in vivo. In outline:
(§5)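 C. elegans N2 maintained on NGM agar at 22 °C. Compound mixed into molten NGM agar at 64 μg/mL. L4 adults, L1 juveniles and synchronized eggs transferred onto test plates and kept 96 h at 22 °C. Checked every 12 h for death, development and egg production. Gentamicin and […] as controls.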

Data set [12] deals with Caenorhabditis elegans. The data set can be described thus: Toxicity in adult L4/juvenile L1 stages of Caenorhabditis elegans N2 assessed as effect on viable eggs production at 64 ug/ml incubated for 96 hrs measured every 12 hrs. Format: organism-based. The note with it: in vivo. In outline: as §5
Data set [13] has as its system Escherichia coli. The data set can be described thus: Antibacterial activity against Escherichia coli ANS1 incubated overnight by microbroth dilution method. It counts as functional. In outline: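 Bacteria grown in LB medium. CLSI microbroth dilution in 96-well plates, overnight at 37 °C without shaking. MIC99 taken as the lowest concentration giving complete growth inhibition. Three independent determinations, reported as mean ± SD.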
(In broth dilution the organism is exposed to a series of concentrations in liquid medium.)

In data set [14] the test system is Caenorhabditis elegans. The data set can be described thus: Toxicity in adult L4/juvenile L1 stages of Caenorhabditis elegans N2 assessed as deleterious effect on genotype at 64 ug/ml incubated for 96 hrs measured every 12 hrs. It counts as organism-based. To be noted: in vivo.
Data set [15] is described as follows: Cytotoxicity against human A549 cells after 48 hrs by MTS conversion assay. Format: cell-based. In outline:
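HEK293T/17 and A549 cells maintained in DMEM with 10% FBS at 37 °C, 5% CO2. Seeded at 10⁴ cells per well; after 24 h, washed with PBS and exposed to serially diluted compound for 48 h. Viability read by MTS conversion. CC50 obtained by nonlinear regression.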
For orientation: Tetrazolium assays rely on reduction of a dye to a coloured formazan, in cell work by metabolically active cells.

In data set [16] the test system is Pseudomonas aeruginosa. The data set can be described thus: Antibacterial activity against Pseudomonas aeruginosa PAO1 ATCC 47085 in early exponential-phase assessed as membrane damage at 2 times MIC99 after 15 mins by transmission electron microscopy. It counts as functional, organism-based. In outline:
(§6)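 Cells grown in LB to early exponential phase (OD600 ~0.4). Exposed to 2× MIC99 for 15–60 min, washed twice in phosphate buffer, fixed in 2.5% glutaraldehyde, then imaged by transmission electron microscopy.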

The subject of data set [17] is Pseudomonas aeruginosa. The data set can be described thus: Antibacterial activity against Pseudomonas aeruginosa PAO1 ATCC 47085 at 0.5 times MIC99 after 24 hrs by checkerboard assay in presence of ampicillin. Format: functional. In outline:
as §3

For data set [18], the system named is Pseudomonas aeruginosa. The data set can be described thus: Antibacterial activity against Pseudomonas aeruginosa PAO1 ATCC 47085 at 0.5 times MIC99 after 24 hrs by checkerboard assay in presence of kanamycin. Format: functional. In outline:
as §3

Data set [19] relates to Staphylococcus aureus. The data set can be described thus: Antibacterial activity against Staphylococcus aureus RN4220 ATCC 35556 in early exponential-phase assessed as lysis of cells at 2 times MIC99 after 30 to 60 mins by transmission electron microscopy. Format: functional, organism-based. In outline:
as §6

Data set [20] has as its system Staphylococcus aureus. The data set can be described thus: Antibacterial activity against Staphylococcus aureus RN4220 ATCC 35556 at 0.5 times MIC99 after 24 hrs by checkerboard assay in presence of ampicillin. Format: functional. In outline:
as §3

In data set [21] the test system is Staphylococcus aureus. The data set can be described thus: Antibacterial activity against Staphylococcus aureus RN4220 ATCC 35556 in exponential-phase assessed as cytoplasmic membrane depolarization at 1 to 4 times MIC99 by fluorescent probe DiSC3-5 based fluorophotometric analysis. Format: functional, organism-based. In outline:
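Log-phase cells (OD600 ~0.7) washed and resuspended to OD600 0.05 in 5 mM HEPES pH 7.2 with 5 mM glucose and 100 mM KCl. Loaded with 0.4 μM DiSC3-5 in the dark until fluorescence fell stably by about 90%. Compound added at 4× or 1× MIC99 and fluorescence recorded continuously at 25 °C (ex 622/em 670 nm). 2,4-Dinitrophenol as positive control. Three independent experiments.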

`Cl.Cl.S=C(NCCCNCCCCCNCCCNC(=S)NCC(c1ccccc1)c1ccccc1)NCC(c1ccccc1)c1ccccc1`: the Activity in data set [1] is on record as over 2 deltalog10CFU/ml; in data set [2], over 2 deltalog10CFU/ml; in data set [11] it was “Non-toxic”; in [12], “Non-toxic”; in [14], “Non-toxic”. For the same compound, the “Selectivity Index” value in data set [3] and in data set [5] was 32 each time. In addition, the selectivity ratio amounted to 8 in data set [4] and 4 in data set [9]. Further, the outcome in data set [6], in data set [16], in data set [19] and in data set [21] was Active. Moreover, the MIC99 amounted to 2 µg/mL in [7], 1 µg/mL in data set [8], 1 µg/mL in data set [10] and 2 µg/mL in data set [13]. Besides, it took 64 µg/mL to reach half-maximal cytotoxicity in [15] (CC50 at 48 h). The entries for the “fractional inhibitory concentration index (FICI)” value in [17], in [18] and in [20] were 2, 0.75 and 0.75, respectively.
